According to ChEMBL document CHEMBL3797175, “Discovery of 6-(difluoro(6-(4-fluorophenyl)-[1,2,4]triazolo[4,3-b][1,2,4]triazin-3-yl)methyl)quinoline as a highly potent and selective c-Met inhibitor” (Eur J Med Chem, 2016):
The source made the active and inactive calls. The rule behind the calls is not given here.

Experiments:
[1] = Antitumor activity against human EBC1 cells xenografted in athymic nude mouse assessed as tumor growth inhibition at 25 mg/kg, po bid for 21 days measured twice a week during compound dosing relative to control; assay type: functional; conditions: EBC-1, po, 504 h, read-out: TGI
Summary of the method: (§1)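 Nude mice bearing s.c. tumours. Cells were first grown s.c. to 700–800 mm³, then 1.5 mm³ fragments were transplanted s.c. into the right flank. Mice were randomised at 100–200 mm³ (n=6 treated, n=12 vehicle) and dosed orally twice daily for 21 days. Caliper measurement twice weekly; TV = length×width²/2. TGI taken on the final day versus vehicle; Student's t test.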

[2] = molecular target: Epidermal growth factor receptor (Homo sapiens) (UniProt P00533); experiment: Inhibition of recombinant EGFR (unknown origin) using poly (Glu, Tyr) 4:1 as substrate at 1000 nM incubated for 60 mins by ELISA relative to control
Sequence of Epidermal growth factor receptor (Homo sapiens) (P00533 whole entry): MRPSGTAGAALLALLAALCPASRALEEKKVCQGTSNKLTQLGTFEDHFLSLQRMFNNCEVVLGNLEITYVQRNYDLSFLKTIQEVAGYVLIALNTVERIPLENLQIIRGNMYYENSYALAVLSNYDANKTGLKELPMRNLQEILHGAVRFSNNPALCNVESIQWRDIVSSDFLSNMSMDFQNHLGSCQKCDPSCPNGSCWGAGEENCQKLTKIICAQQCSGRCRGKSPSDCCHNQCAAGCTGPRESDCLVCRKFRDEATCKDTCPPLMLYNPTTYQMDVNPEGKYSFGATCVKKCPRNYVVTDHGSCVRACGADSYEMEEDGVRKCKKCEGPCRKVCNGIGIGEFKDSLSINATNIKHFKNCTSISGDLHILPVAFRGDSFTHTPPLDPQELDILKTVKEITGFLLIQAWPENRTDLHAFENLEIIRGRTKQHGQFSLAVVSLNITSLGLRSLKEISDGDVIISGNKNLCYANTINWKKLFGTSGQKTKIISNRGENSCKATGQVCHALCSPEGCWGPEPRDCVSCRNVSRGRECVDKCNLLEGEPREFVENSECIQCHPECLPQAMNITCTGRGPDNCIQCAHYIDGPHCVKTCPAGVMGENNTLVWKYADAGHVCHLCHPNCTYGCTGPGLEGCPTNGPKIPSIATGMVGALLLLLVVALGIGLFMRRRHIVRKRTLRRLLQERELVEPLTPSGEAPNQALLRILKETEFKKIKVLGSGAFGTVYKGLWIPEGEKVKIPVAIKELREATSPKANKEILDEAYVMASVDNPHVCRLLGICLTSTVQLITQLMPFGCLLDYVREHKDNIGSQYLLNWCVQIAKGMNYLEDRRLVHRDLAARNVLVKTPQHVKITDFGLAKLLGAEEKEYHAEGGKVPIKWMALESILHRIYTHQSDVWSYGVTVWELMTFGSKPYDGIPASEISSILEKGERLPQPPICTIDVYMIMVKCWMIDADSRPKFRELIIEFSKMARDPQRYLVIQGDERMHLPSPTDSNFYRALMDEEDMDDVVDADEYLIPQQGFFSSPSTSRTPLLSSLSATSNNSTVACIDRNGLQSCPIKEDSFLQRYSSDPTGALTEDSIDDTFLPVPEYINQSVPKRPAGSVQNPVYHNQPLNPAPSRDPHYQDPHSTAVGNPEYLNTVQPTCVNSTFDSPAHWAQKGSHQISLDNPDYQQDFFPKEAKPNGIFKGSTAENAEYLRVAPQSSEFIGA
Summary of the method: (§2)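 Recombinant tyrosine kinases assayed on wells precoated with poly(Glu,Tyr)4:1 (20 µg/mL). ATP 10 µmol/L in HEPES pH 7.4 buffer with MgCl2, MnCl2, Na3VO4 and DTT; compound in 1% DMSO, 1% DMSO as control. Reaction 60 min at 37 °C. Phosphotyrosine detected with PY99 and HRP anti-mouse, o-phenylenediamine, A490. Inhibition % relative to control; two experiments.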

[3] = Selectivity ratio of IC50 for human AGS cells to IC50 for human EBC1 cells; assay type: ADME, cell-based
Summary of the method: (§3)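 Both IC50s in each ratio come from one proliferation assay. Cells were seeded and exposed the next day to a range of concentrations for 72 h, then read by SRB or MTT. IC50s were fitted by four-parameter concentration–response, with each concentration at least in triplicate and at least 2 experiments. BaF3/TPR-Met is murine pre-B BaF3 transfected with TPR-MET and puromycin-selected.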

[4] = Selectivity ratio of IC50 for human SNU1 cells to IC50 for human EBC1 cells; assay type: ADME, cell-based
[5] = molecular target: Mast/stem cell growth factor receptor Kit (Homo sapiens) (UniProt P10721); experiment: Inhibition of recombinant c-Kit (unknown origin) using poly (Glu, Tyr) 4:1 as substrate at 1000 nM incubated for 60 mins by ELISA relative to control; summary of the method: as §2
Sequence of Mast/stem cell growth factor receptor Kit (Homo sapiens) (P10721 whole entry): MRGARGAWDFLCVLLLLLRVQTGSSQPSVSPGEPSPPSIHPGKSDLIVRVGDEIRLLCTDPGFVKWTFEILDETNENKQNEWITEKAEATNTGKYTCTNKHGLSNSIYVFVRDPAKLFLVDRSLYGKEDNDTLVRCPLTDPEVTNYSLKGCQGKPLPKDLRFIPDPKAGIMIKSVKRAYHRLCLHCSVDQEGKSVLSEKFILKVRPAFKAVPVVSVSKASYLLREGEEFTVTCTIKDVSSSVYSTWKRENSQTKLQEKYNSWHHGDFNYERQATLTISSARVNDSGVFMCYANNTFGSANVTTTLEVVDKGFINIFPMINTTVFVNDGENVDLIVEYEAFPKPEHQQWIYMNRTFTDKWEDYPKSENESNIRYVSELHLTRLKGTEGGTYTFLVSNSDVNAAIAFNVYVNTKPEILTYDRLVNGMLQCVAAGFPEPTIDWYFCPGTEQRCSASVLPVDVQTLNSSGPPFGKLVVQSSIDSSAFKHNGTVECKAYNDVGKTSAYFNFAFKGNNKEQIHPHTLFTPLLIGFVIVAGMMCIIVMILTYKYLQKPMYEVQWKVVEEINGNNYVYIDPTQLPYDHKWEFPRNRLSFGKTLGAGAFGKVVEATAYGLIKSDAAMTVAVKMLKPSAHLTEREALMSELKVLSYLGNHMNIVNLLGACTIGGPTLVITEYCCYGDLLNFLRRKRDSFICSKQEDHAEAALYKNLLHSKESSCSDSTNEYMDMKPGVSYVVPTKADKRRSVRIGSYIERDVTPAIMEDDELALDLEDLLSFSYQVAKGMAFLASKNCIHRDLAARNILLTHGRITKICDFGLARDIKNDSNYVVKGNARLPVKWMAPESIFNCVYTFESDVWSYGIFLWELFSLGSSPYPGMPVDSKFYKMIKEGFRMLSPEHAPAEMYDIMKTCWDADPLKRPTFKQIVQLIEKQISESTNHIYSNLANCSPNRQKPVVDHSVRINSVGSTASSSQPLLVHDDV

[6] = molecular target: Tyrosine-protein kinase ABL1 (Homo sapiens) (UniProt P00519); experiment: Inhibition of recombinant ABL (unknown origin) using poly (Glu, Tyr) 4:1 as substrate at 1000 nM incubated for 60 mins by ELISA relative to control; summary of the method: as §2
Sequence of Tyrosine-protein kinase ABL1 (Homo sapiens) (P00519 whole entry): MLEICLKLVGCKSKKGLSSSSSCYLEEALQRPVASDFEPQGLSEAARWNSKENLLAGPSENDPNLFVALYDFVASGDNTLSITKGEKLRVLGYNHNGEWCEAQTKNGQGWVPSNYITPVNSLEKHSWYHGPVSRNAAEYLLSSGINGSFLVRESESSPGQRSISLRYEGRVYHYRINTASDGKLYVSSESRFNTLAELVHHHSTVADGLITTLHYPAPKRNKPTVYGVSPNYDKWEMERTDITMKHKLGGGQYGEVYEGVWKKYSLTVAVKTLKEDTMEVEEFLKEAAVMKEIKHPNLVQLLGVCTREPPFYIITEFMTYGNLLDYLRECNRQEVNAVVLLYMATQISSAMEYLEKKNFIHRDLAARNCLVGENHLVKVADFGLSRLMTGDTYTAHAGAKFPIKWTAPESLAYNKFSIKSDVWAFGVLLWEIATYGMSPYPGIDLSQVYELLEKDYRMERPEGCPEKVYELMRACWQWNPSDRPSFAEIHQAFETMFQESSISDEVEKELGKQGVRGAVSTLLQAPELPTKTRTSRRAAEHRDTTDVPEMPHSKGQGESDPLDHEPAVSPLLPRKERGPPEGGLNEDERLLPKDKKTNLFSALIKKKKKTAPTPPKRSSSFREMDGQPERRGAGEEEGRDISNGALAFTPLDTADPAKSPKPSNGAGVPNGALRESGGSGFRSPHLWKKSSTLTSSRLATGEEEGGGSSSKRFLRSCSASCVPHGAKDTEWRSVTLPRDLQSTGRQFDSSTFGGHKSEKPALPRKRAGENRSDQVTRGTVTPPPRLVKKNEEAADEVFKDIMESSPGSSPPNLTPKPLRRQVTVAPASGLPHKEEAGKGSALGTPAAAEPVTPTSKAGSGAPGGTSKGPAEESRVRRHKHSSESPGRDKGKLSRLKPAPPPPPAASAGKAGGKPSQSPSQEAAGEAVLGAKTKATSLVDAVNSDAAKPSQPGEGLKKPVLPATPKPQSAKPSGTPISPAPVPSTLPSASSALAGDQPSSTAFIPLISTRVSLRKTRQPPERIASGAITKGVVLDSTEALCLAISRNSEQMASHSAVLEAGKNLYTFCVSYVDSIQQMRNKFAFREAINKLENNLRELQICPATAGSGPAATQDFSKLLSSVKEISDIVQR

[7] = molecular target: Hepatocyte growth factor receptor (Homo sapiens, UniProt P08581); experiment: Inhibition of c-Met phosphorylation at Tyrosine 1235 in HGF stimulated human U87MG cells at 10 nM after 1 hr by Western blot analysis; assay type: cell-based; conditions: U-87MG ATCC
Sequence of Hepatocyte growth factor receptor (P08581 whole entry): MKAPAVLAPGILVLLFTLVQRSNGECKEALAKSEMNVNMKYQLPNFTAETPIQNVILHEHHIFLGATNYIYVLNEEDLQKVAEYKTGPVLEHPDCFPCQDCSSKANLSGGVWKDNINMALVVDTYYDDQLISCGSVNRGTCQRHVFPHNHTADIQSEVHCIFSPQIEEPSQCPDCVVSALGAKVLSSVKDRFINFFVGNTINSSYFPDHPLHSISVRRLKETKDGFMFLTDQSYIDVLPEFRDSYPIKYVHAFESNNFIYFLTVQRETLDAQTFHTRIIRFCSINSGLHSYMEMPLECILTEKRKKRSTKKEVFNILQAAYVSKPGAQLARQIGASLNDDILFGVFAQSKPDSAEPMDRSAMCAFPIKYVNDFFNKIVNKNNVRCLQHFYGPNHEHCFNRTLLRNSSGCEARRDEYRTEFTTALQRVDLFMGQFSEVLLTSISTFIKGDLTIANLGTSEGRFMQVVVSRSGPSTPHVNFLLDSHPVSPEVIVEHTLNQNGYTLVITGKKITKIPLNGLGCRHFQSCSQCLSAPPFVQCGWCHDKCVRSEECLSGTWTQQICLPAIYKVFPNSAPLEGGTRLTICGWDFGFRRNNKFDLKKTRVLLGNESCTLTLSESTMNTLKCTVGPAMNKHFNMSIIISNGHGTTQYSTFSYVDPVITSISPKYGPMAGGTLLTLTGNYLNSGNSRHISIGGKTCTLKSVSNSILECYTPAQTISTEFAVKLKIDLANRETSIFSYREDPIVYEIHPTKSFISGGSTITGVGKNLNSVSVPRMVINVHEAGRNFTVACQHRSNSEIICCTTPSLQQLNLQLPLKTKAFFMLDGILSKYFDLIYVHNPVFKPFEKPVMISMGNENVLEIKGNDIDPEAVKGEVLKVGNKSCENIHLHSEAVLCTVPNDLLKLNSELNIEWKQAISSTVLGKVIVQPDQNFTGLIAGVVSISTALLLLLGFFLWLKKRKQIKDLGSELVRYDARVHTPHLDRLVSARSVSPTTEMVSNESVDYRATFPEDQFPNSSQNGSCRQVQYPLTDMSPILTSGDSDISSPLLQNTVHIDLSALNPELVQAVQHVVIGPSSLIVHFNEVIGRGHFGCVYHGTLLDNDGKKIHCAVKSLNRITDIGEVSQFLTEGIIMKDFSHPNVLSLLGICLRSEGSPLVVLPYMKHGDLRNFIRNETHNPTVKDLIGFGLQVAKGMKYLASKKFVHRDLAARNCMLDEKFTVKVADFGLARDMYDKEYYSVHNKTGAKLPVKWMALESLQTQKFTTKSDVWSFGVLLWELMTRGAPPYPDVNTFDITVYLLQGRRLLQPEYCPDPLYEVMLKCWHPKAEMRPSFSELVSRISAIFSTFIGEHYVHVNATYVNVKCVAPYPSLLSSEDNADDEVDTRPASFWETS
Summary of the method: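 U87MG cells serum-starved 24 h, pretreated with compound 1 h at 37 °C, then stimulated with HGF (100 ng/mL) for 15 min. Lysed in 1× SDS sample buffer, resolved by 10% SDS-PAGE and blotted to nitrocellulose. Probed for phospho-c-Met, phospho-ERK1/2, phospho-AKT and totals, with GAPDH as loading control. ECL detection.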

[8] = Antiproliferative activity against human PANC1 cells after 72 hrs by SRB or MTT assay; assay type: functional, cell-based; conditions: PANC-1, 72 h
Summary of the method: (§4)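 Cells seeded, exposed next day to a range of concentrations for 72 h. Growth read by sulforhodamine B or MTT. IC50 from four-parameter concentration-response fit. Each concentration tested at least in triplicate, with at least 2 experiments.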

[9] = Antiproliferative activity against human U87MG cells after 72 hrs by SRB or MTT assay; assay type: functional, cell-based, U-87MG ATCC; conditions: U-87 MG; summary of the method: as §4
[10] = Antiproliferative activity against human HCT116 cells after 72 hrs by SRB or MTT assay; assay type: functional, cell-based; conditions: HCT-116, 72 h; summary of the method: as §4
[11] = Antiproliferative activity against human SPCA1 cells after 72 hrs by SRB or MTT assay; assay type: functional, cell-based; conditions: SPCA1, 72 h; summary of the method: as §4
SNU1 = experiment: Antiproliferative activity against human SNU1 cells after 72 hrs by SRB or MTT assay; assay type: functional, cell-based; conditions: SNU1, 72 h; summary of the method: as §4
[12] = Antitumor activity against human MKN45 cells xenografted in athymic nude mouse assessed as tumor growth inhibition at 12.5 mg/kg, po bid for 21 days measured twice a week during compound dosing relative to control; assay type: functional; conditions: MKN-45, po, 504 h, read-out: TGI; summary of the method: as §1
[13] = Antitumor activity against human MKN45 cells xenografted in athymic nude mouse assessed as tumor growth inhibition at 6.25 mg/kg, po bid for 21 days measured twice a week during compound dosing relative to control; assay type: functional; conditions: MKN-45, po, 504 h, read-out: TGI; summary of the method: as §1
MKN-45 = experiment: Antitumor activity against human MKN45 cells xenografted in po dosed athymic nude mouse assessed as tumor growth inhibition administered bid for 21 days measured twice a week during compound dosing; assay type: functional, organism-based; summary of the method: as §1
Mus musculus = experiment: Toxicity in athymic nude mouse xenografted with human EBC1 cells assessed as body weight loss at 6.25 to 25 mg/kg, po bid for 21 days measured twice a week during compound dosing; assay type: organism-based; conditions: in vivo, 504 h
Summary of the method: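 Nude mice carrying s.c. EBC-1 tumor fragments, randomized at 100–200 mm³ (n=6 treated, n=12 vehicle). Dosed orally twice daily for 21 days. Body weight and caliper tumor volume measured twice weekly.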

[14] = Selectivity ratio of IC50 for human Bel7404 cells to IC50 for human MKN45 cells; assay type: ADME, cell-based; summary of the method: as §3
[15] = Selectivity ratio of IC50 for human Bel7404 cells to IC50 for mouse BAF3 cells expressing TPR-MET; assay type: ADME, cell-based; summary of the method: as §3
[16] = Selectivity ratio of IC50 for human HCT116 cells to IC50 for human MKN45 cells; assay type: ADME, cell-based; conditions: hct-116; summary of the method: as §3
[17] = Selectivity ratio of IC50 for human HCT116 cells to IC50 for mouse BAF3 cells expressing TPR-MET; assay type: ADME, cell-based; summary of the method: as §3
[18] = Selectivity ratio of IC50 for human NCI-H1299 cells to IC50 for human EBC1 cells; assay type: ADME, cell-based; summary of the method: as §3
[19] = Selectivity ratio of IC50 for human NCI-H596 cells to IC50 for mouse BAF3 cells expressing TPR-MET; assay type: ADME, cell-based; summary of the method: as §3
[20] = Selectivity ratio of IC50 for human NCI-H3122 cells to IC50 for human EBC1 cells; assay type: ADME, cell-based; summary of the method: as §3
[21] = Selectivity ratio of IC50 for human NCI-H3122 cells to IC50 for mouse BAF3 cells expressing TPR-MET; assay type: ADME, cell-based; summary of the method: as §3
[22] = Selectivity ratio of IC50 for human NCI-H460 cells to IC50 for human MKN45 cells; assay type: ADME, cell-based; summary of the method: as §3
[23] = Selectivity ratio of IC50 for human NCI-H661 cells to IC50 for human EBC1 cells; assay type: ADME, cell-based; summary of the method: as §3
[24] = Selectivity ratio of IC50 for human NCI-H661 cells to IC50 for human MKN45 cells; assay type: ADME, cell-based; conditions: mkn-45; summary of the method: as §3
[25] = Selectivity ratio of IC50 for human MGC803 cells to IC50 for mouse BAF3 cells expressing TPR-MET; assay type: ADME, cell-based; summary of the method: as §3
[26] = Selectivity ratio of IC50 for human SPCA4 cells to IC50 for human EBC1 cells; assay type: ADME, cell-based; conditions: spc-a4
[27] = Selectivity ratio of IC50 for human SPCA1 cells to IC50 for human EBC1 cells; assay type: ADME, cell-based; conditions: SPCA1 cells versus EBC1 cells
[28] = Selectivity ratio of IC50 for human SPCA1 cells to IC50 for human MKN45 cells; assay type: ADME, cell-based; conditions: SPCA1 cells versus MKN45 cells

- inhibition [2]: 33.2%
- inhibition [5]: 32.1%
- inhibition [6]: 14.9%
- inhibition [7]: Active
- IC50 (SNU1): > 10 µM
Structure (SMILES): Fc1ccc(-c2cnc3nnc(C(F)(F)c4ccc5ncccc5c4)n3n2)cc1
- inhibition in vivo at 25 mg/kg [1]: 97.1%
- Ratio IC50 [3]: 10000
- Ratio IC50 [4]: 10000
- IC50 [8]: > 10 µM
- IC50 [9]: > 10 µM
- IC50 [10]: > 10 µM
- IC50 [11]: > 10 µM
- inhibition in vivo at 12.5 mg/kg [12]: 80.1%
- inhibition in vivo at 6.25 mg/kg [13]: 46.8%
- TGI (MKN-45): Dose-dependent effect
- Activity (Mus musculus): Non-toxic
- Ratio IC50 [14]: 10000
- Ratio IC50 [15]: 10000
- Ratio IC50 [16]: 10000
- Ratio IC50 [17]: 10000
- Ratio IC50 [18]: 10000
- Ratio IC50 [19]: 10000
- Ratio IC50 [20]: 10000
- Ratio IC50 [21]: 10000
- Ratio IC50 [22]: 10000
- Ratio IC50 [23]: 10000
- Ratio IC50 [24]: > 10000
- Ratio IC50 [25]: > 10000
- Ratio IC50 [26]: > 10000
- selectivity ratio [27]: > 10000
- selectivity ratio [28]: > 10000
